Columns and labels:
[1] = molecular target: 5-hydroxytryptamine receptor 3A (Homo sapiens) (UniProt P46098); test: Inhibition of human 5-HT3 receptor at 10 uM
Method in brief: (§1)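 Commercial receptor scan across a 78-target panel, with percent inhibition measured at a test concentration of 10 uM.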

Plasma [2] = test: Drug metabolism in cynomolgus monkey plasma assessed as hydrolysis of amide bond at 10 mg/kg; type: ADME, organism-based, Macaca fascicularis; conditions: in vivo
[3] = molecular target: Neuromedin-K receptor (Homo sapiens) (UniProt P29371); test: Inhibition of human NK3 receptor at 10 uM; method in brief: as §1
[4] = molecular target: Peroxisome proliferator-activated receptor gamma (Homo sapiens) (UniProt P37231); test: Inhibition of human PPARgamma at 10 uM
Method in brief: (§2)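 Outsourced broad receptor-screening panel of 78 targets, each tested at a single 10 uM concentration; read-out is percent inhibition. Detailed conditions are given only in the Supporting Information.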

[5] = molecular target: Vasopressin V1a receptor (Homo sapiens) (UniProt P37288); test: Inhibition of human vasopressin V1a receptor at 10 uM by radioligand binding assay; method in brief: as §2
Chain of Vasopressin V1a receptor (Homo sapiens) (P37288 whole entry, looked up): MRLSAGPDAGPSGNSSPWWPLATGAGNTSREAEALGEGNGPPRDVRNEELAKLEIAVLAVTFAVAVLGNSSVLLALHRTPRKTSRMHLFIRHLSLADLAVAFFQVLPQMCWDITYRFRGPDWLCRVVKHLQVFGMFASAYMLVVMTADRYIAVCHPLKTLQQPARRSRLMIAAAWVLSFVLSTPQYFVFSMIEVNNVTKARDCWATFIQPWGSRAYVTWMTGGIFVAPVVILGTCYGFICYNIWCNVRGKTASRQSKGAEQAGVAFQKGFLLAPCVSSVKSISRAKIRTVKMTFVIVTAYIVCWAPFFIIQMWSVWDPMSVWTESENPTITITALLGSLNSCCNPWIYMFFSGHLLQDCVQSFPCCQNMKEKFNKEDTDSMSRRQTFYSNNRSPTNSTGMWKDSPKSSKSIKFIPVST

[6] = molecular target: Adenosine receptor A2a (Homo sapiens) (UniProt P29274); test: Inhibition of human adenosine A2A receptor at 10 uM by radioligand binding assay; method in brief: as §2
Chain of Adenosine receptor A2a (Homo sapiens) (P29274 whole entry): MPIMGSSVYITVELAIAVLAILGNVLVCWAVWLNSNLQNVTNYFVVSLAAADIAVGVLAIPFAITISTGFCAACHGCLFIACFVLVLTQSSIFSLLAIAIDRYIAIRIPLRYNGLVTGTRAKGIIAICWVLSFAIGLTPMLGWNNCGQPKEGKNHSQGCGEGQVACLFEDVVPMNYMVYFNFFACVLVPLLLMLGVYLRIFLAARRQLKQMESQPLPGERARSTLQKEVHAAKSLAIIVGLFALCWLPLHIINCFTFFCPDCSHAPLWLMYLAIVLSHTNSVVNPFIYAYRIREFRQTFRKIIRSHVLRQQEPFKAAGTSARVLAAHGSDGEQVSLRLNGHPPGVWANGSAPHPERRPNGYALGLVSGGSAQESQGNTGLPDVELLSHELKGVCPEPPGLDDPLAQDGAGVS

[7] = molecular target: P2X2/P2X3 heterotrimeric receptor (Homo sapiens, UniProt P56373+Q9UBL9); test: Inhibition of P2X2/3R (unknown origin); type: protein-complex assay
Chain of P2X2/P2X3 heterotrimeric receptor (Q9UBL9 whole entry): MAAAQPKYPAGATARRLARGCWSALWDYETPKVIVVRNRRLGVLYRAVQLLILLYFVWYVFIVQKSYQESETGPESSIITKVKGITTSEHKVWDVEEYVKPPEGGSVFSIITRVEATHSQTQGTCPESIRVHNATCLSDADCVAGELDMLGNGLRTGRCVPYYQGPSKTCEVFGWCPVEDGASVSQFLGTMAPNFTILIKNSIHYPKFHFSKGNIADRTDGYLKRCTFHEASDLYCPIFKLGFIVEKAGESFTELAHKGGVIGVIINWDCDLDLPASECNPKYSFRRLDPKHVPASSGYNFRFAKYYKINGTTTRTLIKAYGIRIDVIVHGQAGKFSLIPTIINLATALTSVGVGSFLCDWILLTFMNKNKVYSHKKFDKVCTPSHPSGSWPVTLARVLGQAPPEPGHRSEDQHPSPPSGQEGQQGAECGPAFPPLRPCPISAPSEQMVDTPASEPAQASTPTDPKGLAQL
Chain of P2X2/P2X3 heterotrimeric receptor (P56373 whole entry): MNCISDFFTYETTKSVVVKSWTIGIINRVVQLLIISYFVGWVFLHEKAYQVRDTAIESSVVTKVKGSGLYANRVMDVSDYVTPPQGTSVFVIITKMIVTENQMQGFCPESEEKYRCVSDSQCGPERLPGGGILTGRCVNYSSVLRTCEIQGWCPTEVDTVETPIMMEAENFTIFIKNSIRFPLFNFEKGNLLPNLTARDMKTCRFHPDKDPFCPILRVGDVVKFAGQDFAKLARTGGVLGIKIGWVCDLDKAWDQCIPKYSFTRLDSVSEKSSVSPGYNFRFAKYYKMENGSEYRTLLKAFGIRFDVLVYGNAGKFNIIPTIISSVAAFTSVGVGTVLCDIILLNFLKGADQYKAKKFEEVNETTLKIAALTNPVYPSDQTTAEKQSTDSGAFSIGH
Method in brief: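 Selectivity at other P2X receptor subtypes, read as IC50 in a FLIPR Ca2+ flux assay.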

P2X purinoceptor 7 = molecular target: T1, P2X purinoceptor 7 (Homo sapiens, UniProt Q99572); test: Antagonist activity at human P2X7R expressed in BzATP-stimulated human 1321N1 cells incubated for 20 mins followed by BzATP stimulation measured every 1 sec for 60 secs followed by 3 sec intervals for 4 mins by FLIPR Ca2+ assay in presence of ionomycin; type: cell-based
T1 sequence (Q99572 whole entry): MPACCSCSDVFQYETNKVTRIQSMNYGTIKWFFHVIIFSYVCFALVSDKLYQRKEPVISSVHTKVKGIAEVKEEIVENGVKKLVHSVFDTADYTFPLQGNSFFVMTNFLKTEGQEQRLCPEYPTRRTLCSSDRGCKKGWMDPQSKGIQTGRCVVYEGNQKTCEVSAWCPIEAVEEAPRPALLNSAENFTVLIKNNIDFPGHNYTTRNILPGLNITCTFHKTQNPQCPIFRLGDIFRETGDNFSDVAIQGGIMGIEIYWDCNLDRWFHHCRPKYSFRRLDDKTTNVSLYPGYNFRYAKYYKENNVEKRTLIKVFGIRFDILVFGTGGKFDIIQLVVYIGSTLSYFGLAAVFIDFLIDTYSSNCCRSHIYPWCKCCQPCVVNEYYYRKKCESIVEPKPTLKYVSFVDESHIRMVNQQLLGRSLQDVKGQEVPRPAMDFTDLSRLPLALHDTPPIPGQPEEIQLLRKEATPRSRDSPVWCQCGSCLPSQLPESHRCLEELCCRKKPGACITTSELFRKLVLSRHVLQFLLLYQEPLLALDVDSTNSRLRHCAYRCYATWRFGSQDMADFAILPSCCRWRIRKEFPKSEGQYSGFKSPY
Method in brief: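 1321N1 cells stably expressing human P2X7R, stimulated with BzATP; calcium flux read on FLIPR. IC50 is the mean of n ≥ 2 runs, each including a positive control.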

[8] = molecular target: Adenosine receptor A1 (Homo sapiens) (UniProt P30542); test: Inhibition of human adenosine A1 receptor at 10 uM; method in brief: as §2
Chain of Adenosine receptor A1 (Homo sapiens) (P30542 whole entry): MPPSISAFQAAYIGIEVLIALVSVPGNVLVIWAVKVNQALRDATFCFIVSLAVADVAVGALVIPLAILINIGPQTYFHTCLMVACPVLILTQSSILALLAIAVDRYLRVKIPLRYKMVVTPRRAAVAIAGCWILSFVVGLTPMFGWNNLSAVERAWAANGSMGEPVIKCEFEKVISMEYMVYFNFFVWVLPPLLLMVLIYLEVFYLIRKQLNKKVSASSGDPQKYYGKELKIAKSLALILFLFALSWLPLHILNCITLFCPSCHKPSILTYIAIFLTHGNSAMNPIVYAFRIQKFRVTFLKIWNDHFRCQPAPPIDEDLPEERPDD

[9] = molecular target: 5-hydroxytryptamine receptor 1A (Homo sapiens) (UniProt P08908); test: Inhibition of human 5-HT1A receptor at 10 uM; method in brief: as §1
Chain of 5-hydroxytryptamine receptor 1A (Homo sapiens) (P08908 whole entry): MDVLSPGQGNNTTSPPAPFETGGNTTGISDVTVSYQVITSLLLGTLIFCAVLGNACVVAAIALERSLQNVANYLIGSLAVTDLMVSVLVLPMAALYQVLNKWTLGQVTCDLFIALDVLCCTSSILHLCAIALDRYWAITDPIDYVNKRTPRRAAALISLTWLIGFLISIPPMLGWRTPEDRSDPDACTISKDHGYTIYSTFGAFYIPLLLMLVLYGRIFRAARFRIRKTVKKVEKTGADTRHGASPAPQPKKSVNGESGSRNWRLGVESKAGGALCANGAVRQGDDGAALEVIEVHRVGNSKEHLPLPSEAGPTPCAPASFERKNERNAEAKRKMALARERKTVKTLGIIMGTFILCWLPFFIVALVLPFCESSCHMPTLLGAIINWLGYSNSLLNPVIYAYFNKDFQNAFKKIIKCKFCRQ

[10] = molecular target: 5-hydroxytryptamine receptor 7 (Homo sapiens) (UniProt P34969); test: Inhibition of human 5-HT7 receptor at 10 uM by radioligand binding assay; method in brief: as §1
Chain of 5-hydroxytryptamine receptor 7 (Homo sapiens) (P34969 whole entry): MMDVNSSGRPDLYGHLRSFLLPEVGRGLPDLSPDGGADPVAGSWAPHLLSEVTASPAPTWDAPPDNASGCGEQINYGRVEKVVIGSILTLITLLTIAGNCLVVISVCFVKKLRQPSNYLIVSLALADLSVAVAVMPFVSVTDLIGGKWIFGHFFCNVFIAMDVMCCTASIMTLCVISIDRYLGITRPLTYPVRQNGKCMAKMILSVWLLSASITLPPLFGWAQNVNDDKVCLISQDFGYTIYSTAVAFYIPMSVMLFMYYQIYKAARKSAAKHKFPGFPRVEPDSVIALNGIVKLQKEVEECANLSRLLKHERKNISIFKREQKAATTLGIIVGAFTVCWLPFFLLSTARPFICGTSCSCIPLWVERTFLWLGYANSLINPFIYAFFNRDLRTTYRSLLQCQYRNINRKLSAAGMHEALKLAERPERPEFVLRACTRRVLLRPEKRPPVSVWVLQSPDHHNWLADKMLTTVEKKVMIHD

[11] = molecular target: Kappa-type opioid receptor (Rattus norvegicus) (UniProt P34975); test: Inhibition of rat kappa opioid receptor at 10 uM by radioligand binding assay
Chain of Kappa-type opioid receptor (Rattus norvegicus) (P34975 whole entry): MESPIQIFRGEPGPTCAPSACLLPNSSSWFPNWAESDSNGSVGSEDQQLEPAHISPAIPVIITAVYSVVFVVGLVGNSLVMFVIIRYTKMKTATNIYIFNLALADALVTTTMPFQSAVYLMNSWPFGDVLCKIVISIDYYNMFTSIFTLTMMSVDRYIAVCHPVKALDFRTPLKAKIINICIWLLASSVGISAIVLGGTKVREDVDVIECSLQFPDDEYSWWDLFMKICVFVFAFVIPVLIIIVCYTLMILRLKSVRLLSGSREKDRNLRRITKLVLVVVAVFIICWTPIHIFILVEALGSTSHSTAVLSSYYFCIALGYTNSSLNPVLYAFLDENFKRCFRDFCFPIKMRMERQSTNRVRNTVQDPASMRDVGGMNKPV
Method in brief: (§3)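 Single-concentration screen at 10 uM in a commercial 78-receptor panel run by CEREP; results are given as % inhibition.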

Rattus norvegicus [12] = species: Rattus norvegicus; test: Inhibition of rat GABA-chloride channel receptor at 10 uM by radioligand binding assay; method in brief: as §2
[13] = molecular target: Muscarinic acetylcholine receptor M1 (Homo sapiens) (UniProt P11229); test: Inhibition of human muscarinic M1 receptor at 10 uM; method in brief: as §2
Chain of Muscarinic acetylcholine receptor M1 (Homo sapiens) (P11229 whole entry): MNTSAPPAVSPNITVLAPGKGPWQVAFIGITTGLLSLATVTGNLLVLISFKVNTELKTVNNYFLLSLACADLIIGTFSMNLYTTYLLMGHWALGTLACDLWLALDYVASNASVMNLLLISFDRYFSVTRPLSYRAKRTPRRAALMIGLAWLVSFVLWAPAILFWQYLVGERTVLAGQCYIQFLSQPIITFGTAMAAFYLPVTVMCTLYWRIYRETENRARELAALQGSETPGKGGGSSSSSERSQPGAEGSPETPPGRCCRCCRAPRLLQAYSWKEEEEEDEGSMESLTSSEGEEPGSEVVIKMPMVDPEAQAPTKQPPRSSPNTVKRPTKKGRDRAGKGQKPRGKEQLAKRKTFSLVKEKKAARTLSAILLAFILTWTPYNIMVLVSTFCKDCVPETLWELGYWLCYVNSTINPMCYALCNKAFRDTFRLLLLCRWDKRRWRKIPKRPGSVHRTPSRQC

[14] = molecular target: Muscarinic acetylcholine receptor M3 (Homo sapiens) (UniProt P20309); test: Inhibition of human muscarinic M3 receptor at 10 uM; method in brief: as §2
Plasma [15] = test: Metabolic stability in rat plasma at 10 uM after 4 hrs by LC/MS/MS analysis; type: ADME, cell-free
[16] = Drug metabolism in cynomolgus monkey urine assessed as hydrolysis of amide bond at 10 mg/kg; type: ADME, organism-based, Macaca fascicularis; conditions: in vivo
[17] = molecular target: 5-hydroxytryptamine receptor 6 (Homo sapiens) (UniProt P50406); test: Inhibition of human 5-HT6 receptor at 10 uM by radioligand binding assay; method in brief: as §1
Chain of 5-hydroxytryptamine receptor 6 (Homo sapiens) (P50406 whole entry): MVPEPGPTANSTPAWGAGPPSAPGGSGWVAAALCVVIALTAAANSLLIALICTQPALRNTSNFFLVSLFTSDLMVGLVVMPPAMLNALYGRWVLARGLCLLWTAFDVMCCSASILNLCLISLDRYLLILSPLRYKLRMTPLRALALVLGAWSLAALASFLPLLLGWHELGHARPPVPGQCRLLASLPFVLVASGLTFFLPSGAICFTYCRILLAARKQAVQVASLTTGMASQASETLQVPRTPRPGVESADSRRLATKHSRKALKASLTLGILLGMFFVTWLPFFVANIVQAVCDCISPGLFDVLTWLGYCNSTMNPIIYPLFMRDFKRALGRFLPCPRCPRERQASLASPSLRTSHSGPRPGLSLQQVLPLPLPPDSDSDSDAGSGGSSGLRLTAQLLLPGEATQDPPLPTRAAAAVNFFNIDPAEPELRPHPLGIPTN

Rattus norvegicus [18] = species: Rattus norvegicus; test: Inhibition of rat L-type calcium channel verapamil binding site at 10 uM; method in brief: as §2
[19] = molecular target: Prostaglandin E2 receptor EP4 subtype (Homo sapiens) (UniProt P35408); test: Inhibition of human prostanoid EP4 receptor at 10 uM by radioligand binding assay; method in brief: as §2
Rattus norvegicus [20] = species: Rattus norvegicus; test: Inhibition of rat P2X purinoceptor at 10 uM by radioligand binding assay; method in brief: as §2
[21] = Clearance in rat at 0.5 mg/kg, iv administered as single dose; type: ADME, organism-based; conditions: in vivo
Method in brief: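 Single-dose rat PK: iv at 0.5 mg/kg and po at 2 mg/kg. n ≥ 2 animals per time point. Oral AUC normalized to dose; clearance, Vdss and half-life taken from the iv arm.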

Rattus norvegicus [22] = species: Rattus norvegicus; test: Inhibition of rat sodium channel site 2 at 10 uM by radioligand binding assay; method in brief: as §3
[23] = molecular target: Platelet-derived growth factor receptor (Mus musculus) (UniProt P05622+P26618); test: Inhibition of mouse PDGFR at 10 uM by radioligand binding assay; type: protein-complex assay; method in brief: as §2
[24] = Oral bioavailability in rat at 2 mg/kg administered as single dose; type: ADME, organism-based; conditions: in vivo
Method in brief: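 Rats given a single dose, iv 0.5 mg/kg or po 2 mg/kg, with n ≥ 2 per time point. Bioavailability is derived from the po and iv exposures. Vdss is reported in L/kg.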

[25] = molecular target: Somatostatin receptor (Mus musculus) (UniProt P30935+O08858+P30875+P30873+P49660); test: Inhibition of mouse somatostatin receptor at 10 uM by radioligand binding assay; type: protein assay; method in brief: as §2
[26] = molecular target: Histamine H1 receptor (Homo sapiens) (UniProt P35367); test: Inhibition of human histamine H1 receptor at 10 uM; method in brief: as §2
Liver microsome = test: Drug metabolism in human liver microsomes assessed as hydrolysis of amide bond; type: ADME
[27] = molecular target: D(4) dopamine receptor (Homo sapiens) (UniProt P21917); test: Inhibition of human dopamine D4.4 receptor at 10 uM; method in brief: as §2
[28] = molecular target: 5-hydroxytryptamine receptor 1B (Homo sapiens) (UniProt P28222); test: Inhibition of human 5-HT1B receptor at 10 uM by radioligand binding assay; method in brief: as §1
Chain of 5-hydroxytryptamine receptor 1B (Homo sapiens) (P28222 whole entry): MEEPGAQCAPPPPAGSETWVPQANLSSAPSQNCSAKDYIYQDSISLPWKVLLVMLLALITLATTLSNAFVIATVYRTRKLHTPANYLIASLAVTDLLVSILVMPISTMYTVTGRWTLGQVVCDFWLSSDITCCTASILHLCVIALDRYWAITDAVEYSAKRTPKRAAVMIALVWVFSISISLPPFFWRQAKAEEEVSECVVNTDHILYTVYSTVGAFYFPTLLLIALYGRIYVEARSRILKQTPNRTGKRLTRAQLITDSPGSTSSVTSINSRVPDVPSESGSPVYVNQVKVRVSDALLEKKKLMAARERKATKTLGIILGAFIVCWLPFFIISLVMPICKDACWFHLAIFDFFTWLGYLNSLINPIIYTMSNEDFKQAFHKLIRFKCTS

[29] = molecular target: Translocator protein (Rattus norvegicus) (UniProt P16257); test: Inhibition of rat peripheral type benzodiazepine receptor at 10 uM by radioligand binding assay; method in brief: as §3
Chain of Translocator protein (Rattus norvegicus) (P16257 whole entry, looked up): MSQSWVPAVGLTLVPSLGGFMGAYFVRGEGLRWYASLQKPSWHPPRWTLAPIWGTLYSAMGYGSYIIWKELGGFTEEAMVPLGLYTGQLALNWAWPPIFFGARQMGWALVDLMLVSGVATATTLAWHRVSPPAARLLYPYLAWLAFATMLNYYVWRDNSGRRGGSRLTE

Cc1cc(Cl)c(OCCO)cc1NC(=O)C1=CNC(=O)C[C@H]1c1ccc(F)cc1
Stable: Stability (Plasma [2]) | Stability (Plasma [15]) | Stability [16] | Stability (Liver microsome)
23 nM: IC50 (P2X purinoceptor 7)
74%: bioavailability [24]
> 10000 nM: IC50 [7]
< 30%: inhibition [1] | inhibition [3] | inhibition [4] | inhibition [5] | inhibition [6] | inhibition [8] | inhibition [9] | inhibition [10] | inhibition [11] | inhibition (Rattus norvegicus [12]) | inhibition [13] | inhibition [14] | inhibition [17] | inhibition (Rattus norvegicus [18]) | inhibition [19] | inhibition (Rattus norvegicus [20]) | inhibition (Rattus norvegicus [22]) | inhibition [23] | inhibition [25] | inhibition [26] | inhibition [27] | inhibition [28] | inhibition [29]
8.4 mL/min/kg: clearance [21]
